In ChEMBL document CHEMBL4024710, “Discovery of novel 1,2,3,4-tetrahydrobenzo[4, 5]thieno[2, 3-c]pyridine derivatives as potent and selective CYP17 inhibitors” (Eur J Med Chem, 2017) one finds IC50, inhibition and residual activity data, which are given here for 13 compounds.

Broadly, the IC50 is the concentration needed to halve the response being measured. By inhibition is commonly meant the relative decrease from the control value, in per cent. A low value points to a response near the control. The residual activity is the signal under treatment as a percentage of the control signal.

T4 sequence (P11712 whole entry): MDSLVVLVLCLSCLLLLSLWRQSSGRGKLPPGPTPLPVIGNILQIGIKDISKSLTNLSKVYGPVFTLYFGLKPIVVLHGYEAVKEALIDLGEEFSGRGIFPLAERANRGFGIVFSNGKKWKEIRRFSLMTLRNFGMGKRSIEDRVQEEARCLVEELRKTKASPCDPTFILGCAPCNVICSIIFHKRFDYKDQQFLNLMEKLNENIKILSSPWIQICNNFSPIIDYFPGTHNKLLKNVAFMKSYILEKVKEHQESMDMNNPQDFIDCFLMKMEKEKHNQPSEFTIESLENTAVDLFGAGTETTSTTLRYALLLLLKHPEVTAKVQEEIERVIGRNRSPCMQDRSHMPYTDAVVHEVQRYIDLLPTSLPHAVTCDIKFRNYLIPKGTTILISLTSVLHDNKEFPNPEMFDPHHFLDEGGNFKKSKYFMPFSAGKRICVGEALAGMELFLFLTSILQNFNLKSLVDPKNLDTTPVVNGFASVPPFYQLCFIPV
Chain of Cytochrome P450 3A4 (P08684 whole entry): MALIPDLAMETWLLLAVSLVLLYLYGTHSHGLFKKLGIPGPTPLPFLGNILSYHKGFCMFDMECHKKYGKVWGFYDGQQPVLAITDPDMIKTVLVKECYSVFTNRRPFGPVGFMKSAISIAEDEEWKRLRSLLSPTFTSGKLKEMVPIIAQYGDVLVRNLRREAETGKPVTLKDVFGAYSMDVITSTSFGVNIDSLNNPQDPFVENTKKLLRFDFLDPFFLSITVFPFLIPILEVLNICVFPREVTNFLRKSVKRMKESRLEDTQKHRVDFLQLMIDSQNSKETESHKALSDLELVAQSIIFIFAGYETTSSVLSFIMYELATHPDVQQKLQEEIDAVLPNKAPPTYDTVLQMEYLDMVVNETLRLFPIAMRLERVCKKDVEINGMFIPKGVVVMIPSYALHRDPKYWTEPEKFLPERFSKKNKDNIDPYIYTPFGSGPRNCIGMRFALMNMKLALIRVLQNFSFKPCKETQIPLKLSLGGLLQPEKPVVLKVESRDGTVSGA

The first series has as its target T1, Steroid 17-alpha-hydroxylase/17,20 lyase (Rattus norvegicus, UniProt P11715).
T1 sequence (P11715 whole entry): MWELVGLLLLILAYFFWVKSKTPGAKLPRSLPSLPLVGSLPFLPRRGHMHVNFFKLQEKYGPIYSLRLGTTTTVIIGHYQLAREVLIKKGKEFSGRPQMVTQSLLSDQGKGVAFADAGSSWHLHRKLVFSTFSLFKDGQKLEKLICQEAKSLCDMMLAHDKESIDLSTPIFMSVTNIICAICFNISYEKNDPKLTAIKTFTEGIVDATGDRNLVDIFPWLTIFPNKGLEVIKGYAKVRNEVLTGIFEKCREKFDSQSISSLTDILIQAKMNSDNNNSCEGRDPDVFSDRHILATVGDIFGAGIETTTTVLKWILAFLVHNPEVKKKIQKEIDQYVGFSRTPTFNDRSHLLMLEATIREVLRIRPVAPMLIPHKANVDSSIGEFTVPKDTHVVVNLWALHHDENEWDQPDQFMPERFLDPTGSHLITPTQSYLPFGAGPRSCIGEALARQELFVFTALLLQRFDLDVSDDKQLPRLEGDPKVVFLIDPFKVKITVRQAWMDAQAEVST
The experiment in a line: Inhibition of CYP17 in Sprague-Dawley rat testes microsomes using 17-alpha hydroxyprogesterone as substrate and NADPH as cofactor pretreated for 5 mins followed by substrate and cofactor addition after 60 mins by LC/Ms analysis. On the set-up: species or system Testis. In short, it runs like this:
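Rat testis microsomes from male SD rats weighing 220–250 g, prepared at 4 °C by differential centrifugation (9000 g, then 105,000 g pellet). 2 µg protein in 0.05 M phosphate pH 7.5 preincubated with inhibitor 5 min at 25 °C. Started with 10 µM 17α-hydroxyprogesterone plus 4.2 mM NADPH, 60 min at 25 °C, stopped with methanol. Androstenedione measured by LC/MS; IC50 is the mean of at least three experiments.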
Consider `CC(C)c1ccncc1CN1CCc2c(sc3ccc(F)cc23)C1`, for which the half-maximal inhibitory concentration (IC50) worked out at 535 nM.

As to `Fc1ccc2sc3c(c2c1)CCN(Cc1cncc2ccccc12)C3`, the IC50 was determined as 390 nM.

Regarding `C[C@]12CC[C@H](O)CC1=CC[C@@H]1[C@@H]2CC[C@]2(C)C(c3cccnc3)=CC[C@@H]12` [ABIRATERONE], the IC50 was found to be 24.7 nM.

`CC1(C)OB(c2ccc3sc4c(c3c2)CCN(Cc2cccnc2)C4)OC1(C)C`: the IC50 was 115 nM.

For the compound `Fc1ccc2sc3c(c2c1)CCN(Cc1ccncc1)C3`, the IC50 is above 1000 nM.

As for `Fc1ccc2sc3c(c2c1)CCN(Cc1cnccc1-c1ccccc1)C3`, the IC50 is above 1000 nM.

As to `Fc1ccc2sc3c(c2c1)CCN(Cc1cnccc1Br)C3`, the IC50 was 75.8 nM.

Consider `Fc1ccc2sc3c(c2c1)CCN(Cc1cnccc1C1CC1)C3`, for which the IC50 was 61.1 nM.

For `c1cncc(CN2CCc3c(sc4ccccc34)C2)c1`, the IC50 is 28.1 to 54.9 nM.

Regarding `Cc1ccc2sc3c(c2c1)CCN(Cc1cccnc1)C3`, the IC50 was found to be 257 nM.

Consider `N#Cc1ccc2sc3c(c2c1)CCN(Cc1cccnc1)C3`, for which the 50% inhibitory concentration (IC50) amounted to 257 nM.

On to `CC(C)(C)OC(=O)Nc1ccc2sc3c(c2c1)CCN(Cc1cccnc1)C3`, for which the IC50 was above 1000 nM.

Take `Fc1ccc2sc3c(c2c1)CCN(Cc1cccnc1)C3`: the 50% inhibitory concentration (IC50) is 28.1 nM.

The target of a further series is T2, Steroid 17-alpha-hydroxylase/17,20 lyase (Homo sapiens, UniProt P05093).
T2 sequence (P05093 whole entry): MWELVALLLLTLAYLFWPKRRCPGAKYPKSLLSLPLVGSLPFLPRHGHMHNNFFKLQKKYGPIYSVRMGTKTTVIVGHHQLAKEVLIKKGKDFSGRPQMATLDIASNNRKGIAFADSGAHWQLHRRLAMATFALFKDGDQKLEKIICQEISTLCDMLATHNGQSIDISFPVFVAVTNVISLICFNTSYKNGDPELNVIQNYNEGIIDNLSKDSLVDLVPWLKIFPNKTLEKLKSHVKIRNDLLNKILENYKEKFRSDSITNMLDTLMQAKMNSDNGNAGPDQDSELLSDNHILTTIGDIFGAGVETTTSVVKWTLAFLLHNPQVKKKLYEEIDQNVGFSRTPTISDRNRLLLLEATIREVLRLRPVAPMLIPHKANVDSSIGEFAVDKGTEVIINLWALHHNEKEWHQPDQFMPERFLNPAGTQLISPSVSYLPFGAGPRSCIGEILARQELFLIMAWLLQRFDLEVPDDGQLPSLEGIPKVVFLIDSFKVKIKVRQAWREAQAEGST
The experiment in a line: Inhibition of recombinant human CYP17 expressed in human A549 cell membranes using 17-alpha hydroxyprogesterone as substrate and NADPH as cofactor pretreated for 5 mins followed by substrate and cofactor addition after 60 mins by LC/MS analysis. In short, it runs like this:
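Enzyme source was purified membranes of A549 cells expressing human CYP17 from an adenoviral vector. 2 µg membrane protein in 0.05 M phosphate pH 7.5 with inhibitor, preincubated 5 min at 25 °C. Reaction started with 10 µM 17α-hydroxyprogesterone and 4.2 mM NADPH, run 60 min at 25 °C, methanol stop. Androstenedione quantified by LC/MS; IC50 is the mean of at least three experiments.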
As for `Fc1ccc2sc3c(c2c1)CCN(Cc1cccnc1)C3`, the IC50 stood at 29 nM.

The next series addresses Cytochrome P450 3A4 (Homo sapiens, UniProt P08684). The experiment in a line: Inhibition of human hepatic CYP3A4. It counts as ADME.
In turn, `Fc1ccc2sc3c(c2c1)CCN(Cc1cccnc1)C3` showed an IC50 of 7900 nM.

The target in a further series is T3, CYP1A2 (Homo sapiens, UniProt P05177).
T3 sequence (P05177 whole entry): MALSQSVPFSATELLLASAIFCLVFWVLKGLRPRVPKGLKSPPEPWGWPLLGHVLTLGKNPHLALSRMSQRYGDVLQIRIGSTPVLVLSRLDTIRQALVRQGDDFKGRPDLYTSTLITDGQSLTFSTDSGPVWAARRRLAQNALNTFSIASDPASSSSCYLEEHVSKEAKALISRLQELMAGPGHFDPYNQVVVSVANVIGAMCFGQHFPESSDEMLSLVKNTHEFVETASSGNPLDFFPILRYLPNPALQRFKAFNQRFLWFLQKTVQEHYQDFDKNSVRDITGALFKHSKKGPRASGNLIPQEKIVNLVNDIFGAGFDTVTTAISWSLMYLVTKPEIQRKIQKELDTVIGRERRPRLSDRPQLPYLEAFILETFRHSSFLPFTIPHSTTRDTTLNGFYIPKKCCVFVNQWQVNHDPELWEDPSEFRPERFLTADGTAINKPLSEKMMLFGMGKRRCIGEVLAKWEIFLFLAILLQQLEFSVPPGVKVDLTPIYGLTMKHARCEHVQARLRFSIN
The series is described as follows: Inhibition of human hepatic CYP1A2 at 1 uM relative to control. It counts as ADME.
Consider `C[C@]12CC[C@H](O)CC1=CC[C@@H]1[C@@H]2CC[C@]2(C)C(c3cccnc3)=CC[C@@H]12` [ABIRATERONE], for which the inhibition at 1 µM amounted to 34%.

Consider `Fc1ccc2sc3c(c2c1)CCN(Cc1cccnc1)C3`, for which the inhibition at 1 µM turned out to be 20.6%.

The target in a further series is T3, CYP1A2. The experiment in a line: Inhibition of human hepatic CYP1A2 at 10 uM relative to control. It counts as ADME.
With `C[C@]12CC[C@H](O)CC1=CC[C@@H]1[C@@H]2CC[C@]2(C)C(c3cccnc3)=CC[C@@H]12` [ABIRATERONE], the inhibition at 10 µM is 92.5%.

The compound `Fc1ccc2sc3c(c2c1)CCN(Cc1cccnc1)C3` gave an inhibition at 10 µM of 71.6%.

A further series has as its target T4, CYP2C9 (Homo sapiens, UniProt P11712). The series is described as follows: Inhibition of human hepatic CYP2C9 at 1 uM relative to control. It counts as ADME.
With `C[C@]12CC[C@H](O)CC1=CC[C@@H]1[C@@H]2CC[C@]2(C)C(c3cccnc3)=CC[C@@H]12` [ABIRATERONE], the inhibition at 1 µM worked out at 31.6%.

Compound `Fc1ccc2sc3c(c2c1)CCN(Cc1cccnc1)C3` returned an inhibition at 1 µM of 6.6%.

Another series concerns the target T4, CYP2C9. The experiment in a line: Inhibition of human hepatic CYP2C9 at 10 uM relative to control. Format: ADME.
As for `C[C@]12CC[C@H](O)CC1=CC[C@@H]1[C@@H]2CC[C@]2(C)C(c3cccnc3)=CC[C@@H]12` [ABIRATERONE], the inhibition at 10 µM was 82.5%.

`Fc1ccc2sc3c(c2c1)CCN(Cc1cccnc1)C3` displayed an inhibition at 10 µM of 53.2%.

The target of a further series is T5, CYP2C19 (Homo sapiens, UniProt P33261). The series is described as follows: Inhibition of human hepatic CYP2C19 at 1 uM relative to control. It counts as ADME.
T5 sequence (P33261 whole entry): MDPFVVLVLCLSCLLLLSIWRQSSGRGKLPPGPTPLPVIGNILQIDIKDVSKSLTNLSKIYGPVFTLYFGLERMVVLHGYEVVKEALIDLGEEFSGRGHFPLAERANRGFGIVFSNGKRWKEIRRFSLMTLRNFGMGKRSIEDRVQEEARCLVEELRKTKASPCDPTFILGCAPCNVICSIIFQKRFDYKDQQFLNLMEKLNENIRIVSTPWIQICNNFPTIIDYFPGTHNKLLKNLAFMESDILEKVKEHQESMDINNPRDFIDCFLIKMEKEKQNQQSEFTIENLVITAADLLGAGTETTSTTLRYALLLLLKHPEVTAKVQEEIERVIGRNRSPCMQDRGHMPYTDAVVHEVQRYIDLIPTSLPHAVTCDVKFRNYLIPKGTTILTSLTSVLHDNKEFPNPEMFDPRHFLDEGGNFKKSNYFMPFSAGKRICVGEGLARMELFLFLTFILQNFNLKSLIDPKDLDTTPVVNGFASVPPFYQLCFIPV
As to `C[C@]12CC[C@H](O)CC1=CC[C@@H]1[C@@H]2CC[C@]2(C)C(c3cccnc3)=CC[C@@H]12` [ABIRATERONE], the inhibition at 1 µM came to 39.6%.

Turning to `Fc1ccc2sc3c(c2c1)CCN(Cc1cccnc1)C3`, at 1 µM the inhibition was 47.3%.

The target of the next series is T5, CYP2C19. The series is described as follows: Inhibition of human hepatic CYP2C19 at 10 uM relative to control. It counts as ADME.
In the case of `C[C@]12CC[C@H](O)CC1=CC[C@@H]1[C@@H]2CC[C@]2(C)C(c3cccnc3)=CC[C@@H]12` [ABIRATERONE], 10 µM produced 91.6% inhibition.

With `Fc1ccc2sc3c(c2c1)CCN(Cc1cccnc1)C3`, the inhibition at 10 µM worked out at 92.5%.

For the next series, the target named is T6, CYP2D6 (Homo sapiens, UniProt P10635). The series is described as follows: Inhibition of human hepatic CYP2D6 at 1 uM relative to control. It counts as ADME.
T6 sequence (P10635 whole entry): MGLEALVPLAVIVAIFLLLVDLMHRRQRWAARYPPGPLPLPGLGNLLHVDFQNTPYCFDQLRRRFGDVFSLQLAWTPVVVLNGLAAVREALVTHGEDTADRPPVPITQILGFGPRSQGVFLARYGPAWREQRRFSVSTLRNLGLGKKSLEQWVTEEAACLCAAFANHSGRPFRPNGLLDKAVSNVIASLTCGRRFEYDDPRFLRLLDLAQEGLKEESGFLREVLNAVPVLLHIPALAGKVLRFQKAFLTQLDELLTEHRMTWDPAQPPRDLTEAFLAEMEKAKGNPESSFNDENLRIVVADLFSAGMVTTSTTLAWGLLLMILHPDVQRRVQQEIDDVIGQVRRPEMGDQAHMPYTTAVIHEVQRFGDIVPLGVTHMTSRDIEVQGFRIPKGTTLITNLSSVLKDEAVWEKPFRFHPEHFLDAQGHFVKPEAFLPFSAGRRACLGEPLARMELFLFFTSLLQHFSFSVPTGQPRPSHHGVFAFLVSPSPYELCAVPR
In turn, `C[C@]12CC[C@H](O)CC1=CC[C@@H]1[C@@H]2CC[C@]2(C)C(c3cccnc3)=CC[C@@H]12` [ABIRATERONE] showed an inhibition at 1 µM of 10.4%.

In turn, `Fc1ccc2sc3c(c2c1)CCN(Cc1cccnc1)C3` returned an inhibition at 1 µM of 37.5%.

The target in another series is T6, CYP2D6. The series is described as follows: Inhibition of human hepatic CYP2D6 at 10 uM relative to control. Format: ADME.
In turn, `C[C@]12CC[C@H](O)CC1=CC[C@@H]1[C@@H]2CC[C@]2(C)C(c3cccnc3)=CC[C@@H]12` [ABIRATERONE] came in with an inhibition at 10 µM of 78.5%.

For the compound `Fc1ccc2sc3c(c2c1)CCN(Cc1cccnc1)C3`, the inhibition at 10 µM was 83.7%.

Another series addresses T2, Steroid 17-alpha-hydroxylase/17,20 lyase. The experiment in a line: Residual CYP17 activity in human NCI-H295R cells assessed as testosterone production at 1 uM measured after 72 hrs relative to control.
For `C[C@]12CC[C@H](O)CC1=CC[C@@H]1[C@@H]2CC[C@]2(C)C(c3cccnc3)=CC[C@@H]12` [ABIRATERONE], the residual activity at 1 µM is 74%.
